Key:
Assay type in all cases: ADME
[1] = target: T1, Solute carrier family 15 member 1 (Rattus norvegicus, UniProt P51574); assay: Drug uptake in Pichia pastoris GS115 expressing rat recombinant PEPT1 at 5 uM after 30s by dual-channel liquid scintillation counting analysis in presence of elacridar relative to control; details: 0.5 min
T1 sequence (P51574 whole entry): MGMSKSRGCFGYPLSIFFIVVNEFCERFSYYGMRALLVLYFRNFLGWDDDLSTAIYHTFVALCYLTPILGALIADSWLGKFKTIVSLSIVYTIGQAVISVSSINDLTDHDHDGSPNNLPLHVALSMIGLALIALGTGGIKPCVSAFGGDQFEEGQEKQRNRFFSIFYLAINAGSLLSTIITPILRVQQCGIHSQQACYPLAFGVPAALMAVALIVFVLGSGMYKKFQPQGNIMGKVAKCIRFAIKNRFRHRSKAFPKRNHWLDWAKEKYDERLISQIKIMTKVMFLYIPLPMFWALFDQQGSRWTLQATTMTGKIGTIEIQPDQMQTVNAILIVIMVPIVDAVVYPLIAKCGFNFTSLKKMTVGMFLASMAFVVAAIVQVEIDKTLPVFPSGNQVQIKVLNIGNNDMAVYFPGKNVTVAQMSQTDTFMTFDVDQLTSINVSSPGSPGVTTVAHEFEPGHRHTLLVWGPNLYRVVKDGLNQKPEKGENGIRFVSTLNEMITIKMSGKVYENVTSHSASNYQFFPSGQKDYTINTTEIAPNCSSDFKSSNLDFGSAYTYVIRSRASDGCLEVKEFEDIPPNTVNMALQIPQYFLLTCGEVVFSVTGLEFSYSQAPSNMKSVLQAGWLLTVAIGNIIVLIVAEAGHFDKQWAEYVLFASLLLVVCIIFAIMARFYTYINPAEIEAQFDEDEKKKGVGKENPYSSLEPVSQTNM
Summary of the method: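 Rat PEPT1 (pPIC3.5K-rPept1) in GS115 His+Mut+ transformant, methanol-induced 20-24 hr in BMMY at 30°C, washed into 100 mM potassium phosphate pH 6.5. [3H]GlySar final 5.0 µM with inhibitor at 10 mM, 30 sec at 24°C. Counts taken by liquid scintillation after 24 hr standing. Values are vector-subtracted and given as % of buffer control. Mean ± SE, n=3.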

[2] = target: T2, Solute carrier family 15 member 1 (Homo sapiens, UniProt P46059); assay: Activity at human recombinant PEPT1 expressed in Pichia pastoris GS115 assessed as non-saturable rate constant after 30s by dual-channel liquid scintillation counting analysis
T2 sequence (P46059 whole entry): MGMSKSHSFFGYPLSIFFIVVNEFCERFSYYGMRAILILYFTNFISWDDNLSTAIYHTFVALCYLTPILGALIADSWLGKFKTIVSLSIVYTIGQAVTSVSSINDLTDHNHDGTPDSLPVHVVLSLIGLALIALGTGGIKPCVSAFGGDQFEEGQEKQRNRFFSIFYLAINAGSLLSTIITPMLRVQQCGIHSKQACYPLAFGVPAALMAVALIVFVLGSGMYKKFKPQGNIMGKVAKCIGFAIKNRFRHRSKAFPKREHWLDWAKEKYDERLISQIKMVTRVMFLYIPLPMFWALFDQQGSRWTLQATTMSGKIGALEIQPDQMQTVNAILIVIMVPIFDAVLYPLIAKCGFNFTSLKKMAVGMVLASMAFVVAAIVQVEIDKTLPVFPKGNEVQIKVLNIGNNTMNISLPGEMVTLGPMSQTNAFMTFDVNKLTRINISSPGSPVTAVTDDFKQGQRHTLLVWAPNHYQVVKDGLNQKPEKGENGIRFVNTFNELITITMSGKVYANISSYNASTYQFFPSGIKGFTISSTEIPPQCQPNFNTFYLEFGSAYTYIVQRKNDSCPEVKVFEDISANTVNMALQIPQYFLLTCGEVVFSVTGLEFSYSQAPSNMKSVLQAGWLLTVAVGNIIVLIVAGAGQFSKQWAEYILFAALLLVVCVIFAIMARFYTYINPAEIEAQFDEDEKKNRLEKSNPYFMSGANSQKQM
Summary of the method: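 [3H]GlySar concentration series 0.005-10 mM, 30-s uptake at 24°C in 100 mM potassium phosphate pH 6.5. Cells come from His+Mut+ GS115 transformants induced 20-24 h in methanol medium. Uptake is normalised to OD600. Data are fitted to Michaelis-Menten plus a first-order nonsaturable term (Kd), weighting unity. Parameters are mean ± SE (n=9).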

[3] = target: T2, Solute carrier family 15 member 1; assay: Drug uptake in Pichia pastoris GS115 expressing human recombinant PEPT1 at 5 uM after 30s by dual-channel liquid scintillation counting analysis in presence of L-histidine relative to control; details: 0.5 min
Summary of the method: (§1)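 [3H]GlySar 5.0 µM final, 30-s uptake at 24°C in 100 mM potassium phosphate pH 6.5, with or without a potential inhibitor at 10 mM. Cells are methanol-induced transformants. Values are vector-subtracted and expressed as percent of buffer control. Mean ± SE (n=3). ANOVA with Dunnett's test.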

[4] = target: T1, Solute carrier family 15 member 1; assay: Drug uptake in Pichia pastoris GS115 expressing rat recombinant PEPT1 at 5 uM after 30s by dual-channel liquid scintillation counting analysis in presence of GlyPro relative to control; details: in vivo, 0.5 min; summary of the method: as §1
[5] = target: T2, Solute carrier family 15 member 1; assay: Drug uptake in Pichia pastoris GS115 expressing human recombinant PEPT1 at 5 uM after 30s by dual-channel liquid scintillation counting analysis in presence of cephradine relative to control; details: 0.5 min; summary of the method: as §1

Which results are given for `[3H]C(C(=O)O)N(C)C(=O)CN` (stereo not given)?
Drug uptake [1]: 119%; Kd [2]: 2.21 uL/OD/min; Drug uptake [3]: 122%; Drug uptake [4]: 0.6%; Drug uptake [5]: 23.2%
